How the values were obtained:
[1] = test system: HepG2, MCF-7, and SW480 cells; experiment: In vitro cytotoxicity; assay type: cell-based; conditions: MTT assay, three cell lines, 48 h
How it was run: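 Cells grown in RPMI 1640 or L-15 with 10% FBS were seeded at 5,000 cells/well and left to attach overnight. Graded concentrations of test compound were applied in quintuplicate for 48 h at 37°C and 5% CO2. MTT was added for 4 h and absorbance read at 490 nm. IC50 was taken as the concentration giving 50% growth inhibition; the assay was run three times.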

[2] = Water solubility of the prodrug; assay type: physicochemical; conditions: prodrug relative to 10-HCPT
[3] = Drug release from conjugates in phosphate-buffered saline; assay type: physicochemical
How it was run: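 Conjugate at 0.5 mg/mL final in 0.01 mol/L PBS at pH 3.0, 4.0, 5.0, 6.0 and 7.4, held at 37°C for 48 h. Supernatants were analysed by UPLC/MS in MRM mode using the 477.0/433.1 transition for the released ester.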

[4] = Drug release from conjugates in plasma; assay type: in vitro ADME, human; conditions: for amount of compound B released from the conjugate: plasma
How it was run: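 Conjugate stock (5.0 mg/mL) was added to human serum to 0.5 mg/mL final, with camptothecin internal standard at 1.0 µg/mL final, at 37°C. Samples were taken from 0.5 to 48 h, protein-precipitated with acetonitrile, centrifuged, dried under N2 at 40°C and reconstituted in acetonitrile. Analysis was by UPLC/MS against serum standards of 0.5–1,000 ng/mL using the internal standard method.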

[5] = Characterization of compound F self-assembly micelles; assay type: physicochemical; conditions: in water
[6] = In vivo pharmacokinetics and biodistribution; parameters: species or system tumor-bearing nude mice; conditions: for AUC0–inf / MRT0–inf: i.v. 5.0 mg/kg 10-HCPT injection or 35.1 mg/kg compound F solution, mice, n=6; for T2/1: blood circulation, i.v. single dose equal to 10-HCPT 5 mg/kg, tumor-bearing mice; for AUC(0-inf) / MRT inf: female, BALB/c (nude), mouse, iv, 5 mg/kg
How it was run: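 Tumor-bearing nude mice (n=6 per group) got one i.v. dose of free parent drug 5 mg/kg or parent-equivalent conjugate. Orbital blood was taken from 10 min to 48 h, and heart, liver, spleen, lung, kidney, brain and tumor were collected. Plasma or saline tissue homogenate was hydrolysed with 0.1 N NaOH (37°C, 20 min), then neutralised with HCl. Camptothecin internal standard was added before acetonitrile extraction. Parent drug was quantified by UPLC/MS and PK parameters derived with software.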

[7] = test system: tumor-bearing nude mouse models; experiment: In vivo antitumor efficacy; parameters: species or system mice; conditions: for tumor growth inhibition effect (TIR): tail vein injection, equivalent to 5.0 mg/kg 10-HCPT once a day for 14 days, n=8
How it was run: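 Dosing began in tumor-bearing nude mice once tumors reached ~50–100 mm3; groups (n=8) were balanced for weight and tumor size. Mice received saline, commercial parent-drug injection 5.0 mg/kg, or conjugate 35.1 mg/kg (parent-equivalent 5.0 mg/kg) by tail vein once daily for 14 days. Tumor volume (a×b²/2) was measured every 2 days; toxicity was judged from behaviour and weight loss.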

[8] = once a day for 14 days, tail vein

In the case of “10-HCPT-thiosemicarbazide-PEG2000-MeO conjugate [compound F]”, the “cytotoxicity (in words)” value [1] is reported as “strongest cytotoxicity”, the water solubility increase [2] is reported as “over 3,000 times” and the “amount of compound B released from the conjugate” value (shortened to “amount of compound B released”) ([3]; PBS pH 5.0, 37°C, after 4 h) is reported as about 100%. For the same molecule, the “amount of compound B released” value ([3]; PBS pH 7.4, 37°C, after 1 h) was 2%, the “amount of compound B released” value ([3]; PBS pH 7.4, 37°C, after 4 h) was 8% and the “amount of compound B released” value ([3]; pH 7.4 PBS, after 48 h) was under 30%. For the same molecule, the “stability (in words)” value ([3]; phosphate-buffered saline (pH 7.4)) was “good stability”, the “amount of compound B released” value ([4]; 37°C, after 1 h) was 5% and the “amount of compound B released” value ([4]; 37°C, after 4 h) was 15%. For the same molecule, the “amount of compound B released” value ([4]; after 48 h) was under 30%, the “stability (in words)” value ([4]; rat plasma) was “good stability” and the “concentration at which conjugates self-assemble into micelles” value [5] was 7500 µg/mL. The “AUC0–inf” value ([6]; Heart) was 3,795.7±1,539.3 µg/L h, the “MRT0–inf” value ([6]; Heart) was 4.379 ± 1.171 h and the “AUC0–inf” value ([6]; Kidney) was 1,260.4±585.8 µg/L h. The “MRT0–inf” value ([6]; Kidney) was 2.948 ± 0.548 h, the “AUC0–inf” value ([6]; Liver) was 52,688.4±3,111.2 µg/L h and the “MRT0–inf” value ([6]; Liver) was 10.07 ± 0.957 h. The “AUC0–inf” value ([6]; Lung) was 293,117.9±31,343.1 µg/L h, the “MRT0–inf” value ([6]; Lung) was 6.96 ± 0.178 h and the “AUC0–inf” value ([6]; Plasma) was 173,410.1±13,824.5 µg/L h. The “MRT0–inf” value ([6]; Plasma) was 28.975 ± 1.238 h, the “AUC0–inf” value ([6]; Spleen) was 8,993.1±1,534.3 µg/L h and the “MRT0–inf” value ([6]; Spleen) was 7.756 ± 1.518 h. For the same molecule, the “AUC0–inf” value ([6]; Tumor) was 162,823.9±19,289.2 µg/L h, the “MRT0–inf” value ([6]; Tumor) was 39.873 ± 4.549 h and the T2/1 [6] was 10.516 ± 1.158 h. The “AUC0–inf in tumor relative to 10-HCPT solution” value ([6]; tumor) was 7.76 fold, the “MRT0–inf in tumors compared with 10-HCPT solution” value ([6]; tumor) was 4.31 fold and the “body weight change (in words)” value [7, 8] was “did not cause significant loss of body weight”. For the same molecule, the “tumor volume (in words)” value ([7]; once a day for 14 days, tail vein, P<0.05) was “significantly smaller than that of the group treated with either saline or 10-HCPT solution” and the “tumor growth inhibition effect (TIR)” value [7] was 82.66%±7.175.
In the case of 5-carbonyl caproic acid, the “cytotoxicity (in words)” value [1] is reported as “almost no cytotoxicity”.
Work on `CC[C@@]1(O)C(=O)OCc2c1cc1n(c2=O)Cc2cc3cc(O)ccc3nc2-1` [10-HCPT, 10-Hydroxycamptothecin, reference compound] yielded a T2/1 [6] of 1.859 ± 1.385 h, an AUC(0-inf) ([6]; heart) of 11600 ng·h/mL and an MRT inf ([6]; heart) of 6.18 ± 1.5 h. It also gave an AUC(0-inf) ([6]; kidney) of 2090 ng·h/mL, an MRT inf ([6]; kidney) of 5.96 ± 1.09 h and an AUC(0-inf) ([6]; liver) of 28700 ng·h/mL. The MRT inf ([6]; liver) was 5.69 ± 0.845 h, the AUC(0-inf) ([6]; lung) was 130000 ng·h/mL and the MRT inf ([6]; lung) was 4.79 ± 0.648 h. The AUC(0-inf) ([6]; plasma) was 8410 ng·h/mL, the MRT inf ([6]; plasma) was 6.15 ± 0.964 h and the AUC(0-inf) ([6]; spleen) was 5040 ng·h/mL. For the same molecule, the MRT inf ([6]; spleen) was 5.68 ± 0.771 h, the AUC(0-inf) ([6]; tumor) was 21000 ng·h/mL and the MRT inf ([6]; tumor) was 9.25 ± 1.03 h. For the same molecule, the “body weight change (in words)” value [7, 8] was “significant body weight loss” and the “tumor growth inhibition effect (TIR)” value [7] was 63.85%±5.233.

From publication PMC5367588 (International Journal of Nanomedicine, 2017)
